In the library only some 1.2% were active in any assay of this set; here they are far more common.
Dynein transport = blocks dynein driven cargo transport along microtubules; 3617.4 mouse cells, GR-EGFP nuclear translocation imaging; test concentration mostly 20 µM; stimulated with dexamethasone, 1 µM; stronger effect = lower value; z-score, hits read low; actives 0.47% (n = 220,000); AID 1381;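 active = plate z-score of nuclear minus cytoplasmic receptor signal below a set negative limit, without overly bright fluorescence or cell loss, cut at about -3.5 in these data, passing the limit was not always enough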;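 note: z-score of nuclear minus cytoplasmic ring GR-EGFP intensity difference per well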
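Buffer or medium – tet-free medium with charcoal-stripped serum · Signal – automated 10x imaging of fixed Hoechst-stained cells · Also added – dexamethasone agonist, 1.0 µM final, for 30 min · Incubation – induction 48 h, compound 1 h, agonist 30 min · Read-out – GR-EGFP nuclear translocation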
HSV augment = increases HSV replication in cells | HSV replication augmentation in cells, fold increase | maximum fold increase | actives 0.005% (n = 220,000) | AID 1956; in the data active = maximum fold increase above about 1.5; tested in PC3 cells
PERK inh = human PERK inhibition, primary cell-based screen. Q9NZJ5. CHO PERK-DD fusion, SEAP luminescence translation reporter. inhibition, % at 5.6 µM. actives 0.17% (n = 220,000). AID 1416;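 active = inhibition above the mean inhibition of all tested compounds plus 3 SD, set separately per screening campaign, cut at about 2.9% in these data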;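 note: PERK kinase domain activated by AP20187 dimerizer at 100 nM; 0% = DMSO with dimerizer and 100% = rapamycin at 8.4 µM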
HKDC1 inhibitor = blocks human hexokinase HKDC1 activity | actives 0.16% (n = 340,000) | recombinant HKDC1, G6PDH/diaphorase resazurin coupled fluorescence | inhibition, % at 20 µM | Q2TB90;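 active = inhibition above about 35% when tested at 20 µM, limit read from the data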;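 note: plate controls were DMSO wells with enzyme for no effect and DMSO wells lacking enzyme for full effect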
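Assay system: in-house recombinant HK5 (HKDC1) enzyme. Input: HKDC1 at 5 µg/mL. Medium: Tris pH 8.0 buffer with MgCl2, Tween-20, BSA, BME. Dosing: single 20 µM dose. Schedule: 90 min reaction incubation at room temperature, dark. Signal: resazurin-to-resorufin fluorescence via G6PDH and diaphorase coupling, 525/613 nm. Controls: DMSO-enzyme wells negative, buffer-substituted wells positive.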
TbHK1 inh = blocks Trypanosoma brucei hexokinase 1 activity; inhibition, % at 10 µM; actives 0.11% (n = 220,000); recombinant TbHK1, G6PDH-coupled NADH A340;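 active = inhibition of 50% or more in the single-dose primary screen; inactive = inhibition below 50%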
Autophagy HCS = modulators of autophagy. actives 0.98% (n = 190,000). AID 463193. MEF GFP-LC3 puncta imaging; test concentration mostly 10 µM. calls only at 10 µM (by protocol);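 active = percentage of spot-positive cells more than 3 SD above its plate mean, without a fluorescence outlier flag or 80% toxicity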;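 note: spot-positive cell cutoff set from DMSO-treated cells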
Starred values were filed as active, the others as inactive; i = inactive; ? = inconclusive; / = no result given; + = active, no number.

SMILES	Dynein transport	HSV augment	PERK inh	HKDC1 inhibitor	TbHK1 inh	Autophagy HCS
Cc1ccc(Cc2cnc(NC(=O)/C(C#N)=C/c3ccc(-c4ccccc4[N+](=O)[O-])o3)s2)cc1	-0.573	/	0.3	-1.4	-8.9	+
O=C1C2C3c4ccccc4C(c4ccccc43)C2C(=O)N1c1ccncc1 (configuration not stated)	3.81	i	-0.4	-8.4	5.9	+
CC1CCCN(c2nc3ccccc3nc2C(C#N)S(=O)(=O)c2cccs2)C1 (configuration not stated)	-0.41	i	0.6	4.7	-2.2	i
COc1cc(C(=O)Nc2ccccc2NC(=O)c2cc(OC)c(OC)c(OC)c2)cc(OC)c1OC	/	/	/	2.7	/	/
Cc1ccc(C(=O)Nc2ccccc2C(=O)O)cc1S(=O)(=O)Nc1ccc(Br)cc1	/	/	/	3.3	/	/
Cc1cccc(C)c1NC(=O)NC1(C(=O)NCC2CCCO2)CCCCC1 (configuration not stated)	/	/	/	-0.8	/	/
CC(C)C1C(C#N)=C(N)Oc2n[nH]c(-c3cccs3)c21 (configuration not stated)	-0.901	i	2.2	0.5	6.4	i
O=C(O)CCCN1C(=O)NC2NC(=O)NC21 (configuration not stated)	-0.897	i	1.2	-8.6	-7.3	+
O=C(CCCN1C(=O)c2ccccc2C1=O)NC1=NCCS1	2.42	i	0.2	-5.2	3.0	+
COc1ccc(Nc2nc(N3CCCCC3)c3ccccc3n2)cc1	-0.0772	i	-0.4	0.5	5.4	i
Cc1ccc(S(=O)(=O)NCCC(=O)NC2CCCCCC2)cc1	/	/	/	-2.6	/	/
Cc1ccc2c(c1)Oc1ccc(NC(=O)CCl)cc1C(=O)N2	0.299	i	0.4	27.2	1.6	+
CC1(C)CC(CCNC(=O)CCl)(c2ccccc2)CCO1 (configuration not stated)	-0.449	i	-0.2	-5.2	-3.7	/
Cc1ccc(S(=O)(=O)c2nc(-c3ccccc3F)oc2N2CC(C)OC(C)C2)cc1 (configuration not stated)	/	/	/	0.2	/	/
CCN1CCN(c2cc(C)c3cc(NC(=O)c4ccc(Br)o4)ccc3n2)CC1	-0.324	i	-1.9	-0.2	-42.6	+
Cc1nn(S(=O)(=O)c2ccc(Br)cc2)c(C)c1S(=O)(=O)N1CCOCC1	/	/	/	-7.0	/	/
CCOC(=O)C1=C(C)N(c2ccc(C)cc2)C(=O)/C1=C\c1ccc(O)c(OC)c1	-2.61	i	-1.3	14.2	0.6	/
COc1ccc(OC)c(NS(=O)(=O)c2ccc(N3CCCC3=O)cc2)c1	0.648	i	-0.4	-2.1	-9.4	+
CC(=O)Nc1ccc(NC(=O)C(C)OC(=O)CCC2CCCC2)cc1 (configuration not stated)	/	/	/	-2.8	/	/
Cc1ccc(S(=O)(=O)NCCC(=O)NC2CCCC2)cc1	1.29	/	0.3	-12.4	-3.7	+
CC(C)OC(=O)/C(=C\c1cccnc1)NC(=O)c1ccccc1	-0.355	i	0.6	-8.0	-3.7	+
O=C1C=C(c2ccc(C(=O)O)cc2)C[C@@H](c2ccc3c(c2)OCO3)C1	/	/	/	0.2	/	/
COc1ccc(S(=O)(=O)N2CCOCC2)cc1C(=O)N(C)Cc1ccco1	/	/	/	-5.9	/	/
C=CCn1c(=NC(=O)c2ccc(S(=O)(=O)N3CCc4ccccc4C3)cc2)sc2cc(S(N)(=O)=O)ccc21	1.48	i	-0.7	-5.6	-22.3	i
O=C(O)c1cn(-c2ccc(F)c(F)c2)c2c(F)c(F)c(F)c(F)c2c1=O	-6.36*	i	-1.1	-7.1	-7.1	i
SMILES	Dynein transport	HSV augment	PERK inh	HKDC1 inhibitor	TbHK1 inh	Autophagy HCS
CCOC(=O)c1cc(-c2ccc(/C=N\n3cnnc3)o2)ccc1Cl	0.981	i	0.0	-4.3	-49.5	i
CCOC(=O)C1(CC/C(C)=N\NC(N)=O)CC(C)(C)OC1=O (configuration not stated)	-0.887	i	0.7	-10.1	0.3	+
Cc1ccc(/C=C2/NC(=O)N(Cc3ccccc3)C2=O)s1	-5.2	i	-0.7	13.3	-1.2	i
C=CCN(CC=C)S(=O)(=O)c1ccc(C(=O)Nc2nnc(COC)o2)cc1	1.08	i	1.1	1.6	-1.2	+
CCN1C(=O)C(CC(=O)N2CCN(C(c3ccccc3)c3ccccc3)CC2)N(CC)C1=O (configuration not stated)	0.774	i	-0.5	11.5	-10.0	+
COc1ccc2nc(N3C(=O)/C(=C/c4ccccc4)NC3=S)sc2c1	-0.291	?	-0.2	10.1	42.2	+
COc1ccc(S(=O)(=O)C(C#N)c2nc3ccccc3nc2N2CCCC(C)C2)cc1 (configuration not stated)	-0.835	1.6*	0.9	1.8	-4.4	i
COc1ccc(N2C(=O)CC(Sc3nnc(-c4ccccc4)o3)C2=O)cc1 (configuration not stated)	-4.12*	i	0.6	3.3	3.8	i
Cc1cccc(C)c1OCC(O)CN1CCC(CN2C(=O)c3cccc4cccc(c34)C2=O)CC1 (configuration not stated)	0.392	i	-2.0	-4.0	-13.3	+
COCc1nnc(NC(=O)c2ccc(S(=O)(=O)N(CC(C)C)CC(C)C)cc2)o1	0.0615	i	0.4	8.3	-5.8	i
CCOc1ccc(S(=O)(=O)Nc2cc(OC)ccc2OC)cc1	-0.44	i	-0.8	2.0	-3.2	+
COc1ccc(O)c(/C=N/NC(=S)Nc2cccc(S(=O)(=O)N(C)C)c2)c1	1.67	i	-1.2	-30.6	11.7	+
CCSc1nnc([C@H](Cc2ccccc2)NC(=O)OC(C)(C)C)o1	0.21	i	-0.4	-8.2	0.0	i
COc1ccc(CCC(=O)Nc2ccc(-c3noc(-c4ccc(OC)c(OC)c4)n3)cc2)cc1	-0.322	i	0.5	-1.4	-0.1	+
CCOC(=O)c1sc(NC(=O)C2C3C=CC(C3)C2C(=O)O)nc1C (configuration not stated)	-0.189	i	3.4*	-8.9	14.3	i
CN(C)S(=O)(=O)c1ccc2c(c1)c(=O)c(C(=O)N1CCOCC1)cn2C	-0.929	i	1.2	-8.0	-29.5	/
Cc1ccc(NC2(c3nnnn3-c3c(C)cccc3C)CCCCC2)cc1	-0.912	i	-0.9	-2.9	17.2	+
CCC(C)(C)n1nnnc1C(C(C)C)N1CCSCC1 (configuration not stated)	1.23	i	-0.9	3.7	-3.0	+
COc1ccc(-c2nc(CS(=O)(=O)CC(=O)NC3CCC(C)CC3)c(C)o2)cc1 (configuration not stated)	/	/	/	11.1	/	/
COC(=O)[C@@]12CCCCN1[C@H](c1ccc(-c3ccc(F)cc3)cc1)[C@@H]1C(=O)N(C)C(=O)[C@@H]12	/	/	/	8.8	/	/
COc1ccc(OCc2cc(C(=O)NCc3cccc(C)n3)no2)c(Cl)c1	/	/	/	-1.2	/	/
CCOC(=O)c1[nH]c(C)c(C(=O)c2cc(F)ccc2F)c1C	-0.469	/	0.8	1.1	-1.7	+

Assay outcomes from PubChem.
